This note sets out measurements from ChEMBL document CHEMBL1150781, “High-level gentamicin resistance mediated by a Tn4001-like transposon in seven nonclonal hospital isolates of Streptococcus pasteurianus” (2007).

Common to all, as to assay type: functional
Assay [1] has as its system Streptococcus pasteurianus. Kind of assay: Antibacterial activity against high-level gentamicin resistant Streptococcus pasteurianus SB28 isolate carrying transposon-borne resistance gene [aac(6')Ie-aph(2'')Ia] by agar dilution method. The gist of the method: (§1)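 MIC by agar dilution following CLSI guidelines; test organisms were clinical S. bovis/S. pasteurianus isolates recovered from blood cultures.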

Assay [2] relates to Streptococcus pasteurianus. Nature of the assay: Antibacterial activity against high-level gentamicin resistant Streptococcus pasteurianus SB34 isolate carrying transposon-borne resistance gene [aac(6')Ie-aph(2'')Ia] by agar dilution method. The gist of the method:
as §1
(In agar dilution, organisms are placed on agar that contains the substance at set levels.)

Assay [3] has as its system Streptococcus pasteurianus. Kind of assay: Antibacterial activity against high-level gentamicin resistant Streptococcus pasteurianus SB10 isolate carrying transposon-borne resistance gene [aac(6')Ie-aph(2'')Ia] by agar dilution method. The gist of the method:
as §1

Another assay concerns Enterococcus faecalis. Kind of assay: Antimicrobial activity against Enterococcus faecalis ATCC 29212 by agar dilution method.
Assay [4] has as its system Streptococcus pasteurianus. Nature of the assay: Antibacterial activity against high-level gentamicin resistant Streptococcus pasteurianus SB41 isolate carrying transposon-borne resistance gene [aac(6')Ie-aph(2'')Ia] by agar dilution method. The gist of the method:
as §1

Assay [5] relates to Streptococcus pasteurianus. Nature of the assay: Antibacterial activity against high-level gentamicin resistant Streptococcus pasteurianus SB30 isolate carrying transposon-borne resistance gene [aac(6')Ie-aph(2'')Ia] by agar dilution method. The gist of the method:
as §1

In assay [6] the test system is Streptococcus pasteurianus. Nature of the assay: Antibacterial activity against high-level gentamicin resistant Streptococcus pasteurianus SB33 isolate carrying transposon-borne resistance gene [aac(6')Ie-aph(2'')Ia] by agar dilution method. The gist of the method:
as §1

For another assay, the system named is Streptococcus equinus. Nature of the assay: Antibacterial activity against Streptococcus bovis ATCC 33317 by agar dilution method. The gist of the method: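 MIC read by agar dilution against S. bovis/S. pasteurianus, run to CLSI guidelines.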
The subject of assay [7] is Streptococcus pasteurianus. Nature of the assay: Antibacterial activity against high-level gentamicin resistant Streptococcus pasteurianus SB40 isolate carrying transposon-borne resistance gene [aac(6')Ie-aph(2'')Ia] by agar dilution method. Put shortly: as §1

Converted amounts (≈) assume the structure as drawn. Bounds are passed on as bounds.

Consider `NCC[C@H](O)C(=O)N[C@@H]1C[C@H](N)[C@@H](O[C@H]2O[C@H](CN)[C@@H](O)[C@H](O)[C@H]2O)[C@H](O)[C@H]1O[C@H]1O[C@H](CO)[C@@H](O)[C@H](N)[C@H]1O` [AMIKACIN], for which the MIC – broadly, the smallest concentration in the dilution series that meets the test's criterion for growth inhibition – was found to be 512 µg/mL (≈ 874 µM) in assay [1]; 32 µg/mL (≈ 54.6 µM) in [2]; 64 µg/mL (≈ 109 µM) in assay [3]; 64 µg/mL (≈ 109 µM) against Enterococcus faecalis; 32 µg/mL (≈ 54.6 µM) in assay [4]; 128 µg/mL (≈ 219 µM) in assay [5]. Further, the figures for the MIC (in assay [6]; in the assay with Streptococcus equinus; in assay [7]) were 32 µg/mL (≈ 54.6 µM), 64 µg/mL (≈ 109 µM) and 32 µg/mL (≈ 54.6 µM), respectively.

For `CCC[C@@H]1C[C@@H](C(=O)N[C@@H]([C@H]2O[C@H](SC)[C@H](O)[C@@H](O)[C@H]2O)[C@H](C)Cl)N(C)C1` [CLINDAMYCIN], the MIC in [1] amounted to 16 µg/mL (≈ 37.6 µM); in assay [2], 128 µg/mL (≈ 301 µM); in [3], 256 µg/mL (≈ 602 µM); against Enterococcus faecalis, 4 µg/mL (≈ 9.41 µM); in assay [4] it was 512 µg/mL (≈ 1200 µM); in [5], 0.5 µg/mL (≈ 1.18 µM). The MIC in assay [6] is 512 µg/mL (≈ 1200 µM); with Streptococcus equinus it was less than 0.03 µg/mL; in assay [7], 512 µg/mL (≈ 1200 µM).

Consider `CC[C@H]1OC(=O)[C@H](C)[C@@H](O[C@H]2C[C@@](C)(OC)[C@@H](O)[C@H](C)O2)[C@H](C)[C@@H](O[C@@H]2O[C@H](C)C[C@H](N(C)C)[C@H]2O)[C@](C)(O)C[C@@H](C)C(=O)[C@H](C)[C@@H](O)[C@]1(C)O` [ERYTHROMYCIN], for which the MIC in [1] was more than 512 µg/mL; in [2], more than 512 µg/mL; in assay [3] it was more than 512 µg/mL; against Enterococcus faecalis it was 2 µg/mL (≈ 2.73 µM); in [4], more than 512 µg/mL; in [5], more than 512 µg/mL. Also, the MIC in [6] was more than 512 µg/mL; with Streptococcus equinus, 0.06 µg/mL (≈ 0.0818 µM); in assay [7], more than 512 µg/mL.

In the case of `NC[C@H]1O[C@H](O[C@H]2[C@H](O)[C@@H](O[C@H]3O[C@H](CO)[C@@H](O)[C@H](N)[C@H]3O)[C@H](N)C[C@@H]2N)[C@H](O)[C@@H](O)[C@@H]1O` [KANAMYCIN], the MIC was more than 4100 µg/mL in assay [1]; more than 4100 µg/mL in [2]; more than 4100 µg/mL in assay [3]; 16 µg/mL (≈ 33 µM) with Enterococcus faecalis; more than 4100 µg/mL in assay [4]; 4100 µg/mL (≈ 8450 µM) in [5]. The figures for the MIC (in assay [6]; in the assay on Streptococcus equinus; in assay [7]) were 4100 µg/mL (≈ 8450 µM), 128 µg/mL (≈ 264 µM) and more than 4100 µg/mL, respectively.

In the case of `CN(C)c1ccc(O)c2c1C[C@H]1C[C@H]3[C@H](N(C)C)C(O)=C(C(N)=O)C(=O)[C@@]3(O)C(O)=C1C2=O` [MINOCYCLINE], the MIC in assay [1] was 16 µg/mL (≈ 35 µM); in assay [2], 0.12 µg/mL (≈ 0.262 µM); in assay [3], 8 µg/mL (≈ 17.5 µM); in assay [4], 8 µg/mL (≈ 17.5 µM); in [5], 8 µg/mL (≈ 17.5 µM); in [6] it was 16 µg/mL (≈ 35 µM). For the same compound, the MIC in assay [7] is 16 µg/mL (≈ 35 µM).

With `CCN[C@@H]1C[C@H](N)[C@@H](O[C@H]2OC(CN)=CC[C@H]2N)[C@H](O)[C@H]1O[C@H]1OC[C@](C)(O)[C@H](NC)[C@H]1O` [NETILMICIN], the MIC in [1] was found to be 512 µg/mL (≈ 1080 µM); in assay [2], 32 µg/mL (≈ 67.3 µM); in assay [3], 64 µg/mL (≈ 135 µM); with Enterococcus faecalis, 4 µg/mL (≈ 8.41 µM); in [4] it was 8 µg/mL (≈ 16.8 µM); in assay [5], 128 µg/mL (≈ 269 µM). The MIC (in [6]; with Streptococcus equinus; in assay [7]) was 16 µg/mL (≈ 33.6 µM) throughout.

`CN[C@@H]1[C@H](O[C@H]2[C@H](O[C@H]3[C@H](O)[C@@H](O)[C@H](N=C(N)N)[C@@H](O)[C@@H]3N=C(N)N)O[C@@H](C)[C@]2(O)C=O)O[C@@H](CO)[C@H](O)[C@H]1O` [STREPTOMYCIN]: the MIC in [1] came out at 64 µg/mL (≈ 110 µM); in assay [2] it was 32 µg/mL (≈ 55 µM); in assay [3] it was 32 µg/mL (≈ 55 µM); against Enterococcus faecalis it was 32 µg/mL (≈ 55 µM); in [4], 32 µg/mL (≈ 55 µM); in assay [5], 64 µg/mL (≈ 110 µM). The minimal inhibitory concentration (MIC) is 32 µg/mL (≈ 55 µM) in [6], 64 µg/mL (≈ 110 µM) in the assay with Streptococcus equinus and 32 µg/mL (≈ 55 µM) in assay [7].

Take `CN(C)[C@@H]1C(O)=C(C(N)=O)C(=O)[C@@]2(O)C(O)=C3C(=O)c4c(O)cccc4[C@@](C)(O)[C@H]3C[C@@H]12` [TETRACYCLINE]: the MIC in assay [1] was 128 µg/mL (≈ 288 µM); in assay [2] it was 0.25 µg/mL (≈ 0.563 µM); in assay [3], 128 µg/mL (≈ 288 µM); against Enterococcus faecalis it was 16 µg/mL (≈ 36 µM); in assay [4], 256 µg/mL (≈ 576 µM); in [5], 128 µg/mL (≈ 288 µM). For the same compound, the values for the MIC (in [6]; against Streptococcus equinus; in assay [7]) were 256 µg/mL (≈ 576 µM), 0.25 µg/mL (≈ 0.563 µM) and 256 µg/mL (≈ 576 µM), respectively.
